# Measurements as given in ChEMBL document CHEMBL5360562 (Eur J Med Chem, 2023).
# How the values were obtained:
# Acinetobacter baumannii [1] = assay: Potentiation of rifampicin antibacterial activity against Acinetobacter baumannii AB5075 assessed as rifampicin MIC at 30 uM incubated for 16 hrs by broth microdilution method; format: functional
# Acinetobacter baumannii [2] = assay: Potentiation of Clarithromycin antibacterial activity against Acinetobacter baumannii AB5075 assessed as clarithromycin MIC at 30 uM incubated for 16 hrs by broth microdilution method; format: functional
# Klebsiella pneumoniae [3] = assay: Potentiation of Clarithromycin antibacterial activity against Klebsiella pneumoniae ATCC BAA-2146 assessed as clarithromycin MIC at 7.5 uM incubated for 16 hrs by broth microdilution method; format: functional
# [4] = Antiproliferative against human HepG2 cells assessed as reduction in cell viability incubated for 24 hrs by XTT assay; format: toxicity, cell-based
# Acinetobacter baumannii [5] = assay: Potentiation of rifampicin antibacterial activity against Acinetobacter baumannii AB5075 assessed as rifampicin MIC at 20 uM incubated for 16 hrs by broth microdilution method; format: functional
# Escherichia coli [6] = assay: Potentiation of Clarithromycin antibacterial activity against Escherichia coli ATCC 25922 assessed as clarithromycin MIC at 3 uM incubated for 16 hrs by broth microdilution method; format: functional
# Acinetobacter baumannii [7] = assay: Potentiation of rifampicin antibacterial activity against Acinetobacter baumannii AB5075 assessed as fold reduction in rifampicin MIC at 10 uM incubated for 16 hrs by broth microdilution method; format: functional
# Acinetobacter baumannii [8] = assay: Potentiation of Clarithromycin antibacterial activity against Acinetobacter baumannii AB5075 assessed as reduction in clarithromycin MIC at 20 uM incubated for 16 hrs by broth microdilution method; format: functional
# Acinetobacter baumannii [9] = assay: Potentiation of Clarithromycin antibacterial activity against Acinetobacter baumannii AB5075 assessed as fold reduction in clarithromycin MIC at 7.5 uM incubated for 16 hrs by broth microdilution method; format: functional
# Summary of the method: (§1)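 Checkerboard-style potentiation by broth microdilution. 6 h day cultures in CAMHB diluted to 5×10^5 CFU/mL. Adjuvant added from 10 mM DMSO stock at fixed concentration throughout. […] Controls: antibiotic alone, adjuvant alone, media only. Incubated stationary at 37 °C for 16 h. MIC is lowest concentration with no visible growth; fold reduction taken against the antibiotic-alone lane.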
# [10] = Therapeutic index, ratio of IC50 for antiproliferative against human HepG2 cells assessed as reduction in cell viability to MIC for potentiation of Clarithromycin antibacterial activity against Acinetobacter baumannii […] assessed as clarithromycin MIC; format: toxicity, cell-based; settings: read-out: TI
# Pseudomonas aeruginosa [11] = assay: Antibacterial activity against Pseudomonas aeruginosa PAO1 assessed as inhibition of bacterial growth incubated for 16 hrs by broth microdilution method; format: functional
# Summary of the method: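 Standalone MIC by broth microdilution. 6 h day cultures in cation-adjusted Mueller-Hinton broth (CAMHB) diluted to 5×10^5 CFU/mL. Compound added from 10 mM DMSO stock to 200 μM (highest concentration), then twofold serial dilution. Incubated stationary at 37 °C for 16 h. OD600 read; MIC is lowest concentration with <10% growth versus positive control.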
# Acinetobacter baumannii [12] = assay: Potentiation of Azithromycin antibacterial activity against Acinetobacter baumannii AB5075 assessed as azithromycin MIC at 10 uM incubated for 16 hrs by broth microdilution method; format: functional
# Acinetobacter baumannii [13] = assay: Potentiation of erythromycin antibacterial activity against Acinetobacter baumannii AB5075 assessed as erythromycin MIC at 20 uM incubated for 16 hrs by broth microdilution method; format: functional
# Klebsiella pneumoniae [14] = assay: Potentiation of Clarithromycin antibacterial activity against Klebsiella pneumoniae ATCC BAA-2146 assessed as clarithromycin MIC at 10 uM incubated for 16 hrs by broth microdilution method; format: functional
# Acinetobacter baumannii [15] = assay: Potentiation of rifampicin antibacterial activity against Acinetobacter baumannii AB5075 assessed as rifampicin MIC at 5 uM incubated for 16 hrs by broth microdilution method; format: functional
# Summary of the method: (§2)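 A. baumannii AB5075 6 h day cultures in CAMHB subcultured to 5×10^5 CFU/mL; adjuvant added from 10 mM DMSO stock at fixed concentration, then rifampicin (DMSO) twofold serially diluted in adjuvant-containing broth. Antibiotic-alone and adjuvant-alone control lanes.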
# Pseudomonas aeruginosa [16] = assay: Potentiation of Clarithromycin antibacterial activity against Pseudomonas aeruginosa PAO1 assessed as clarithromycin MIC at 30 uM incubated for 16 hrs by broth microdilution method; format: functional
# Acinetobacter baumannii [17] = assay: Potentiation of rifampicin antibacterial activity against Acinetobacter baumannii AB5075 assessed as rifampicin MIC at 7.5 uM incubated for 16 hrs by broth microdilution method; format: functional; summary of the method: as §2
# Acinetobacter baumannii [18] = assay: Potentiation of Clarithromycin antibacterial activity against Acinetobacter baumannii AB5711 assessed as clarithromycin MIC at 10 uM incubated for 16 hrs by broth microdilution method; format: functional
# Escherichia coli [19] = assay: Antibacterial activity against Escherichia coli ATCC 25922 assessed as inhibition of bacterial growth incubated for 16 hrs by broth microdilution method; format: functional
# Summary of the method: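 Standalone MIC by broth microdilution. 6 h day cultures in cation-adjusted Mueller-Hinton broth (CAMHB) diluted to 5×10^5 CFU/mL. Compound added from 10 mM DMSO stock to 200 μM (highest concentration), then twofold serial dilution. Incubated stationary at 37 °C for 16 h.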
# Acinetobacter baumannii [20] = assay: Potentiation of erythromycin antibacterial activity against Acinetobacter baumannii AB5075 assessed as erythromycin MIC at 10 uM incubated for 16 hrs by broth microdilution method; format: functional
# Acinetobacter baumannii [21] = assay: Potentiation of Azithromycin antibacterial activity against Acinetobacter baumannii AB5075 assessed as azithromycin MIC at 5 uM incubated for 16 hrs by broth microdilution method; format: functional
# Acinetobacter baumannii [22] = assay: Potentiation of Clarithromycin antibacterial activity against Acinetobacter baumannii AB5075 assessed as clarithromycin MIC at 5 uM incubated for 16 hrs by broth microdilution method; format: functional
# Acinetobacter baumannii [23] = assay: Potentiation of Azithromycin antibacterial activity against Acinetobacter baumannii AB5075 assessed as azithromycin MIC at 7.5 uM incubated for 16 hrs by broth microdilution method; format: functional
# Acinetobacter baumannii [24] = assay: Potentiation of Clarithromycin antibacterial activity against Acinetobacter baumannii AB5075 assessed as clarithromycin MIC at 7.5 uM incubated for 16 hrs by broth microdilution method; format: functional
# Acinetobacter baumannii [25] = assay: Potentiation of Azithromycin antibacterial activity against Acinetobacter baumannii AB5075 assessed as azithromycin MIC at 30 uM incubated for 16 hrs by broth microdilution method; format: functional
# Acinetobacter baumannii [26] = assay: Potentiation of Clarithromycin antibacterial activity against Acinetobacter baumannii AB5075 assessed as fold reduction in clarithromycin MIC at 10 uM incubated for 16 hrs by broth microdilution method; format: functional; summary of the method: as §1
# Acinetobacter baumannii [27] = assay: Potentiation of erythromycin antibacterial activity against Acinetobacter baumannii AB5075 assessed as erythromycin MIC at 5 uM incubated for 16 hrs by broth microdilution method; format: functional
# Acinetobacter baumannii [28] = assay: Potentiation of Azithromycin antibacterial activity against Acinetobacter baumannii AB5075 assessed as azithromycin MIC at 20 uM incubated for 16 hrs by broth microdilution method; format: functional
# Acinetobacter baumannii [29] = assay: Potentiation of Clarithromycin antibacterial activity against Acinetobacter baumannii AB3560 assessed as clarithromycin MIC at 10 uM incubated for 16 hrs by broth microdilution method; format: functional
# Acinetobacter baumannii [30] = assay: Potentiation of Clarithromycin antibacterial activity against Acinetobacter baumannii AB4498 assessed as clarithromycin MIC at 10 uM incubated for 16 hrs by broth microdilution method; format: functional
# Acinetobacter baumannii [31] = assay: Potentiation of Clarithromycin antibacterial activity against Acinetobacter baumannii AB5075 assessed as clarithromycin MIC at 10 uM incubated for 16 hrs by broth microdilution method; format: functional
smiles,measurement,setting,value
Cl.Cl.Nc1nc(-c2ccc(NC(=O)Nc3cccc(-c4c[nH]c(N)n4)c3F)cc2F)c[nH]1,MIC,Acinetobacter baumannii [1],0.001 µg/mL
same,MIC,Acinetobacter baumannii [2],≤ 0.062 µg/mL
same,MIC,Klebsiella pneumoniae [3],16 µg/mL
same,IC50 at 24 h,[4],208 µg/mL
same,MIC,Acinetobacter baumannii [5],0.001 µg/mL
same,MIC,Escherichia coli [6],4 µg/mL
same,fold change (FC),Acinetobacter baumannii [7],32
same,fold change (FC),Acinetobacter baumannii [8],>=512
same,MIC,"Acinetobacter baumannii [8]; Acinetobacter baumannii, AB5075",≤ 0.062 µg/mL
same,fold change (FC),Acinetobacter baumannii [9],>=512
same,selectivity ratio,[10],287
same,MIC,Pseudomonas aeruginosa [11],256 µM
same,MIC,Acinetobacter baumannii [12],0.125 µg/mL
same,MIC,Acinetobacter baumannii [13],≤ 0.062 µg/mL
same,MIC,Klebsiella pneumoniae [14],2 µg/mL
same,MIC,Acinetobacter baumannii [15],0.125 µg/mL
same,MIC,Pseudomonas aeruginosa [16],0.5 µg/mL
same,MIC,Acinetobacter baumannii [17],0.015 µg/mL
same,MIC,Acinetobacter baumannii [18],≤ 0.062 µg/mL
same,MIC,Escherichia coli [19],12.5 µM
same,MIC,Acinetobacter baumannii [20],≤ 0.062 µg/mL
same,MIC,Acinetobacter baumannii [21],1 µg/mL
same,MIC,Acinetobacter baumannii [22],≤ 0.062 µg/mL
same,MIC,Acinetobacter baumannii [23],0.5 µg/mL
same,MIC,Acinetobacter baumannii [24],≤ 0.062 µg/mL
same,MIC,Acinetobacter baumannii [25],≤ 0.062 µg/mL
same,fold change (FC),Acinetobacter baumannii [26],>=512
same,MIC,Acinetobacter baumannii [27],0.5 µg/mL
same,MIC,Acinetobacter baumannii [28],≤ 0.062 µg/mL
same,MIC,Acinetobacter baumannii [29],≤ 0.062 µg/mL
same,MIC,Acinetobacter baumannii [30],≤ 0.062 µg/mL
same,MIC,Acinetobacter baumannii [31],≤ 0.062 µg/mL
